Experimental data: ChEMBL document CHEMBL3244165, “Improved synthesis and in vitro antiviral activities of 5-cyanouridine and 5-cyano-2'-deoxyuridine” (J Med Chem, 1977)

Experiments:
Human alphaherpesvirus 1 [1] = assay: Antiviral activity against Herpes simplex virus 1 infected in primary rabbit kidney cells assessed as inhibition of virus-induced cytopathogenicity; assay type: functional
[2] = tested on: Vesicular stomatitis virus; assay: Antiviral activity against Vesicular stomatitis virus infected in primary rabbit kidney cells assessed as inhibition of virus-induced cytopathogenicity; assay type: functional
Human alphaherpesvirus 1 [3] = assay: Antiviral activity against Herpes simplex virus 1 infected in human skin fibroblasts assessed as inhibition of virus-induced cytopathogenicity; assay type: functional
[4] = Dissociation constant, pKa of the compound by spectrophotometric analysis; assay type: physicochemical
How it was run: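 Determined spectrophotometrically in Teorell-Stenhagen buffers.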

Row | SMILES | ID50 (Human alphaherpesvirus 1 [1]) | ID50 [2] | ID50 (Human alphaherpesvirus 1 [3]) | pKa [4]
1 | N#Cc1cn([C@@H]2O[C@H](CO)[C@@H](O)[C@H]2O)c(=O)[nH]c1=O | 3.7 ×10⁻⁴ M | >7 ×10⁻⁴ M | >7 ×10⁻⁴ M | –
2 | N#Cc1cn([C@H]2C[C@H](O)[C@@H](CO)O2)c(=O)[nH]c1=O | 1.6 ×10⁻⁴ M | – | >7 ×10⁻⁴ M | 6.8
3 | O=c1[nH]c(=O)n([C@H]2C[C@H](O)[C@@H](CO)O2)cc1Br [BROXURIDINE] | 3.2 ×10⁻⁷ M | – | 3.2 ×10⁻⁷ M | –
4 | O=c1[nH]c(=O)n([C@H]2C[C@H](O)[C@@H](CO)O2)cc1Cl [CHLORODEOXYURIDINE] | 7.6 ×10⁻⁷ M | – | 7.6 ×10⁻⁷ M | –
5 | O=c1[nH]c(=O)n([C@H]2C[C@H](O)[C@@H](CO)O2)cc1F [FLOXURIDINE] | 1.6 ×10⁻⁷ M | – | 4 ×10⁻⁷ M | –
6 | O=c1[nH]c(=O)n([C@H]2C[C@H](O)[C@@H](CO)O2)cc1I [IDOXURIDINE] | 5.7 ×10⁻⁷ M | – | 5.7 ×10⁻⁷ M | 8.2
7 | O=c1[nH]c(=O)n([C@H]2C[C@H](O)[C@@H](CO)O2)cc1C(F)(F)F [TRIFLURIDINE] | 6.6 ×10⁻⁷ M | – | 1.3 ×10⁻⁶ M | –
8 | Nc1ncnc2c1ncn2[C@@H]1O[C@H](CO)[C@@H](O)[C@@H]1O [VIDARABINE] | 1.5 ×10⁻⁵ M | – | 3.7 ×10⁻⁵ M | –
